Drawing on PubChem BioAssay AID1800 (The Scripps Research Institute Molecular Screening Center, 2009), this text covers inhibition for 61 molecules.

About 1,600 (0.55%) of roughly 290,000 compounds were called active.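 Rule for the calls: active = inhibition above the mean of all tested compounds plus 3 SD, set per campaign (cut at about 35% in these data); inactive = the rest.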 Many of the other results were omitted from the sample, so actives are more common in it than they were.

The assay concerns Hepatitis C virus NS3 helicase. In words: inhibitors of HCV NS3 helicase, primary screen, biochemical, Cy5 molecular beacon fluorescence (AID 1800).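 Note: 0% = DMSO wells and 100% = thioflavine S control wells.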 As to conditions: NS3 helicase DNA unwinding, at 10.9 µM, stronger effect = higher value. In outline: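 System: Hepatitis C virus NS3 helicase domain fragment enzyme | Reagent: Annealed dual-labelled DNA beacon duplex, ATP-started | Compound dosing: 10.9 µM single point, 0.8% DMSO | Incubation: 1 h reaction at 25 °C, ATP-initiated | Technique: Cy5 fluorescence | Evaluation: Percent inhibition from t60/t0 fluorescence ratio | Benchmarks: Low DMSO, high thioflavine S at 110 µM | Replication: Singlicate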
The term inhibition denotes the change of the read-out against control, counted positive when it falls. As for `O=C(CN1C(=O)S/C(=C\c2ccccc2Cl)C1=O)NC1C=CS(=O)(=O)C1` (stereo unspecified), the inhibition was -23.6% (inactive). As for `CCc1ccc(NC(=O)CS(=O)CC(=O)N2CCN(c3ccccc3F)CC2)cc1` (stereo unspecified), the figure is 8.61% (inactive); as for `CCCCOC(=O)Nc1nnc(CC(=O)NCc2ccccc2)s1`, 8.31% (inactive). Under `NS(=O)(=O)c1ccc(-c2ccc(/C=C3\SC(=O)NC3=O)o2)cc1` stands 60.5% (active); under `O=C1c2ccccc2S(=O)(=O)N1Cc1c(F)cccc1Cl`, 0.54% (inactive). As for `COCC(C)n1c(C)cc(C(=O)COc2ccc(C)nc2[N+](=O)[O-])c1C` (stereo unspecified), the figure is 2.44% (inactive). Take `COC1=C/C(=C/c2c(N)n3nc(CC(=O)N4CCOCC4)sc3nc2=O)C=CC1=O`: the inhibition was 13.6% (inactive). As for `CCCOc1ccc(C2C(C(=O)c3ccc(C)o3)=C(O)C(=O)N2CCCn2ccnc2)cc1` (stereo unspecified), the figure is -15.3% (inactive); as for `COc1ccc(/C=C2\SC(=S)N(CCC(=O)Nc3cccc(C(=O)O)c3)C2=O)cc1OC`, 61% (active). On to `COc1ccc(NC(=O)CSc2ccc(-c3ccco3)nn2)c(OC)c1`, for which the inhibition is 36.8% (active). For the molecule `CC(=O)O[C@H]1c2ccccc2-c2ccccc2[C@@H]1OC(C)=O`, the inhibition was 13.1% (inactive). Regarding `O=S(=O)(NC1CC1)c1ccc(Cl)cc1`, the inhibition is 4.09% (inactive). As for `COc1ccccc1C1/C(=C(/O)c2ccc(OC(C)C)cc2)C(=O)C(=O)N1c1cc(C)on1` (stereo unspecified), the figure is 43.1% (active); as for `O=C(CN1CCN(c2ccc(O)cc2)CC1)Nc1cc(S(=O)(=O)N2CCOCC2)ccc1Cl`, 13.6% (inactive); as for `O=c1[nH]c(/C=C\c2cccc(C(F)(F)F)c2)nc(O)c1[N+](=O)[O-]`, 47.4% (active). Under `O=C(CSCc1ccccc1)Nc1ccccc1` stands -0.15% (inactive); under `CN1CCN(C(=O)c2cnn(-c3ccccc3)c2NC(=O)c2ccc([N+](=O)[O-])cc2)CC1`, 5.97% (inactive); under `COc1cccc(NC(=O)c2ccccc2N(Cc2ccccc2)S(C)(=O)=O)c1`, 0.24% (inactive). For `Cc1cc(C)c2oc(C(=O)Nc3ccc(S(=O)(=O)Nc4nccc(C)n4)cc3)cc(=O)c2c1`, the inhibition is -10.1% (inactive).

Take `Cc1nn(CC(=O)Nc2ccc(F)cc2)c(=O)c2ccccc12`: the inhibition is 17.6% (inactive). Turning to `C=CCn1c(=NC(=O)c2cccs2)sc2cc(NC(C)=O)ccc21`, the inhibition was -8.84% (inactive).

On to `CN1C(=O)/C(=C\c2ccc(-c3ccccc3)o2)SC1=S`, for which the inhibition was 23.6% (inactive). Regarding `Oc1ccc(C2Nc3cccc4cccc(c34)N2)cc1`, the inhibition is 9.35% (inactive). With `O=C(O)CCCC(=O)N1N=C(c2ccco2)CC1c1ccco1` (stereo unspecified), the inhibition is 1.26% (inactive).

Take `Cc1cccc(N2CCN(C(=O)CCS(=O)(=O)c3ccc4c(c3)NC(=O)C(C)S4)CC2)c1C` (stereo unspecified): the inhibition is -0.36% (inactive). On to `O=C1/C(=C/c2cccs2)CCc2ccccc21`, for which the inhibition was -2.06% (inactive).

For `O=S(=O)(Nc1ccc2nc(-c3ccco3)[nH]c2c1)c1ccccc1`, the inhibition is -5.98% (inactive). Under `COCn1c(C(O)c2ccccc2)cc2ccccc21` (stereo unspecified) stands -4.17% (inactive); under `Cc1cc(C)c(OCC(=O)N/N=C/c2ccco2)c(C)c1`, -4.49% (inactive).

As for `Cc1ccccc1CCNC(=O)C1CCC(=O)N(Cc2ccc(Cl)cc2)C1` (stereo unspecified), the inhibition is -13.2% (inactive). Under `CCCn1cc(S(=O)(=O)c2ccc(C)cc2)c(=O)c2cc(OCC)ccc21` stands -5.21% (inactive). Take `CC(=O)Nc1ccc(NC(=O)CCCNC(=O)c2ccc(Cl)cc2)cc1`: the inhibition was -9.29% (inactive). Consider `COc1ccc(/C=C(\NC(=O)c2ccc(OCC(C)C)cc2)C(=O)OCc2ccco2)cc1`, for which the inhibition was 43.7% (active). As for `COc1ccc(NC(=O)CC2C(=O)NC3CCCCC3N2C(=O)c2ccc(F)cc2)cc1` (stereo unspecified), the figure is -15.6% (inactive); as for `O=C(C1=C(O)C(=O)N(Cc2ccccc2)C1c1ccco1)c1ccco1` (stereo unspecified), 17.3% (inactive); as for `COc1ccccc1CCCNC(=O)C1CCC(=O)N(CCN2CCOCC2)C1` (stereo unspecified), 7.14% (inactive). As for `CCn1c(C)c(C)c2cc(C(=O)N3CCN(c4cccc(C)c4C)CC3)ccc21`, the figure is 2.52% (inactive); as for `COc1ccccc1N1CCN(C(=O)CCS(=O)(=O)c2ccc3c(c2)NC(=O)C(C)S3)CC1` (stereo unspecified), 38.1% (active). For `CCOC(=O)c1c(N)nn(C(=O)c2ccccc2)c1-c1ccccc1`, the inhibition was -7.63% (inactive).

For the molecule `CSc1ccccc1OCc1cc(C(=O)N(C)CCc2c(C)n[nH]c2C)no1`, the inhibition is 11.5% (inactive). As to `CC(C)C1Cc2c(sc3c2c(=O)n(-c2ccccc2)c2nncn32)CO1` (stereo unspecified), the inhibition was 1.09% (inactive). As for `Cc1ccccc1NC(=O)CN1C(=O)N/C(=C\c2cccn2-c2cccc(C(=O)O)c2)C1=O`, the figure is 21.8% (inactive). On to `O=C(N/N=C/c1ccc([N+](=O)[O-])o1)c1cn(-c2ccccc2)nc1-c1ccc(F)cc1`, for which the inhibition was 37% (active). Under `COc1ccc(CNC(=O)c2nnn(CC(=O)Nc3cc(C)cc(C)c3)c2N)cc1` stands -13.3% (inactive). Under `Cn1ncc2c(N3CCCCC3)nc(NCCCO)nc21` stands 5.11% (inactive). For the molecule `CC(Oc1ccccc1)C(=O)Nc1oc(-c2ccco2)c(-c2ccco2)c1C#N` (stereo unspecified), the inhibition is 52.5% (active). As for `CCC(C)NC(=O)C1c2ccccc2C(=O)N1Cc1ccccc1` (stereo unspecified), the figure is -11.1% (inactive). As for `O=C(CCCN1C(=O)/C(=C/c2ccco2)SC1=S)Nc1ccccc1`, the figure is 34.7% (inactive); as for `Cc1ccc(OCC(=O)Nc2nnc(-c3ccco3)s2)cc1`, 13.6% (inactive). Under `NC(=O)c1sc2nc3c(c(-c4ccccc4)c2c1N)CCC3` stands 1.99% (inactive); under `CC(C)=N/N=C1/NC(=O)C(Cc2ccccc2)S1` (stereo unspecified), 12.1% (inactive).

On to `CCOC(=O)c1nnn(-c2nc(OC)nc(N(C)C)n2)c1-c1ccccc1`, for which the inhibition was 39.7% (active).

`c1ccc(-c2cc(-c3nnc4sc(-c5ccccn5)nn34)[nH]n2)cc1`: the inhibition is -7.42% (inactive).

`Cc1cc(C(=O)COC(=O)CNC(=O)c2ccc(F)cc2)c(C)n1Cc1ccco1`: the inhibition is 10% (inactive). As for `COc1cc(CN2CCC(C(N)=O)CC2)ccc1OCc1ccccc1`, the figure is -5.96% (inactive); as for `COC(=O)c1ccccc1NC(=O)C1CCN(C(=O)N2CCOc3ccccc32)CC1`, -12.1% (inactive). In the case of `COc1cc2c(cc1OC)CN(CC(=O)Nc1ccc(F)cc1)CC2`, the inhibition is -2.51% (inactive). `CNS(=O)(=O)c1cccc(C(=O)NC2CCCc3ccccc32)c1` (stereo unspecified): the inhibition was 37% (active). On to `Cc1ccc(C)c(S(=O)(=O)N2CCCOC2CNC(=O)C(=O)NC2CCCCC2)c1` (stereo unspecified), for which the inhibition is 8.68% (inactive). Under `COc1ccc(/C=C2\SC(=S)N(CCCC(=O)NC3CCCC3)C2=O)cc1OC` stands 19% (inactive).

Consider `CCOC(=O)c1nnn(-c2nonc2OC)c1-c1ccccc1`, for which the inhibition was 5.43% (inactive).
